Measured values as given in ChEMBL document CHEMBL1240360, “TMC278, a next-generation nonnucleoside reverse transcriptase inhibitor (NNRTI), active against wild-type and NNRTI-resistant HIV-1” (Antimicrob Agents Chemother, 2010).

Key:
[1] = tested on: Human immunodeficiency virus 1; experiment: Antiviral activity against Human immunodeficiency virus 1 group M subtype B assessed as days to viral replication breakthrough at 10 nM by cell based assay; assay type: functional
[2] = tested on: Human immunodeficiency virus 1; experiment: Antiviral activity against Human immunodeficiency virus 1 group M subtype BG assessed as days to viral replication breakthrough at 200 nM by cell based assay; assay type: functional
[3] = tested on: Human immunodeficiency virus 1; experiment: Antiviral activity against Human immunodeficiency virus 1 subtype A1 infected in human MT4 cells assessed as reduction in virus induced cytopathicity; assay type: functional, organism-based; details: Human immunodeficiency virus 1, subtype A1, MT4
How it was run: (§1)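 Recombinant viruses were made by recombining patient-derived HIV-1 RT-PR sequences into an RT-PR-deleted HXB2 proviral clone transfected into MT4 cells. Subtype was assigned from PR/RT sequence by Smith-Waterman alignment to HXB2. MT4 cells (1.5 × 10^5/ml) were infected at MOI 0.01 with serially diluted compound for 5 days at 37°C. Viability was read by MTT and EC50 derived.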

[4] = tested on: Human immunodeficiency virus 1; experiment: Antiviral activity against Human immunodeficiency virus 1 group M subtype B assessed as days to viral replication breakthrough at 40 nM by cell based assay; assay type: functional
[5] = tested on: Human immunodeficiency virus 1; experiment: Antiviral activity against Human immunodeficiency virus 1 group M subtype D assessed as days to viral replication breakthrough at 10 nM by cell based assay; assay type: functional
[6] = tested on: Human immunodeficiency virus 1; experiment: Antiviral activity against Human immunodeficiency virus 1 subtype F isolate 93BR029 infected in human PBMC cells by cell based assay; details: Human immunodeficiency virus 1, subtype F isolate 93BR029, PBMC
[7] = tested on: Human immunodeficiency virus 1; experiment: Antiviral activity against Human immunodeficiency virus 1 group M subtype H assessed as days to viral replication breakthrough at 10 nM by cell based assay; assay type: functional
[8] = tested on: Human immunodeficiency virus 1; experiment: Antiviral activity against Human immunodeficiency virus 1 subtype C isolate 93IN101 infected in human PBMC cells by cell based assay; details: Human immunodeficiency virus 1, subtype C isolate 93IN101, PBMC
[9] = tested on: Human immunodeficiency virus 1; experiment: Antiviral activity against Human immunodeficiency virus 1 subtype F isolate 93BR020 infected in human PBMC cells by cell based assay; details: Human immunodeficiency virus 1, subtype F isolate 93BR020, PBMC
[10] = tested on: Human immunodeficiency virus 1; experiment: Antiviral activity against Human immunodeficiency virus 1 group M subtype AE assessed as days to viral replication breakthrough at 40 nM by cell based assay; assay type: functional
[11] = tested on: Human immunodeficiency virus 1; experiment: Antiviral activity against Human immunodeficiency virus 1 subtype C isolate 93MW959 infected in human PBMC cells by cell based assay; details: Human immunodeficiency virus 1, subtype C isolate 93MW959, PBMC
[12] = tested on: Human immunodeficiency virus 1; experiment: Antiviral activity against Human immunodeficiency virus 1 group M subtype B assessed as days viral replication at 200 nM by cell based assay; assay type: functional
[13] = tested on: Human immunodeficiency virus 1; experiment: Antiviral activity against Human immunodeficiency virus 1 subtype G infected in human MT4 cells assessed as reduction in virus induced cytopathicity; assay type: functional, organism-based; how it was run: as §1
[14] = tested on: Human immunodeficiency virus 1; experiment: Antiviral activity against Human immunodeficiency virus 1 subtype C infected in human MT4 cells assessed as reduction in virus induced cytopathicity; assay type: functional, organism-based; how it was run: as §1
[15] = tested on: Human immunodeficiency virus 1; experiment: Antiviral activity against Human immunodeficiency virus 1 group M subtype AG assessed as days f for viral replication at 200 nM by cell based assay; assay type: functional
[16] = tested on: Human immunodeficiency virus 1; experiment: Antiviral activity against Human immunodeficiency virus 1 group M subtype F1 assessed as days to viral replication breakthrough at 40 nM by cell based assay; assay type: functional
[17] = tested on: Human immunodeficiency virus 1; experiment: Antiviral activity against Human immunodeficiency virus 1 subtype E isolate CMU08 infected in human PBMC cells by cell based assay; details: Human immunodeficiency virus 1, subtype E isolate CMU08, PBMC
[18] = tested on: Human immunodeficiency virus 1; experiment: Antiviral activity against Human immunodeficiency virus 1 group M subtype F1 assessed as days to viral replication breakthrough at 200 nM by cell based assay; assay type: functional
[19] = tested on: Human immunodeficiency virus 1; experiment: Antiviral activity against Human immunodeficiency virus 1 subtype D isolate 92UG024 infected in human PBMC cells by cell based assay; details: Human immunodeficiency virus 1, subtype D 92UG024, PBMC
[20] = tested on: Human immunodeficiency virus 1; experiment: Antiviral activity against Human immunodeficiency virus 1 group M subtype F1 assessed as days to viral replication breakthrough at 10 nM by cell based assay; assay type: functional
[21] = tested on: Human immunodeficiency virus 1; experiment: Antiviral activity against Human immunodeficiency virus 1 group M subtype BG assessed as days to viral replication breakthrough at 10 nM by cell based assay; assay type: functional
[22] = tested on: Human immunodeficiency virus 1; experiment: Antiviral activity against Human immunodeficiency virus 1 subtype O isolate BCF03 infected in human PBMC cells by cell based assay; details: Human immunodeficiency virus 1, subtype O isolate BCF03, PBMC
[23] = tested on: Human immunodeficiency virus 1; experiment: Antiviral activity against Human immunodeficiency virus 1 subtype F1 infected in human MT4 cells assessed as reduction in virus induced cytopathicity; assay type: functional, organism-based; details: Human immunodeficiency virus 1, subtype F1, MT4; how it was run: as §1
[24] = tested on: Human immunodeficiency virus 1; experiment: Antiviral activity against Human immunodeficiency virus 1 subtype A isolate 92RW020 infected in human PBMC cells by cell based assay; details: Human immunodeficiency virus 1, subtype A isolate 92RW020, PBMC
[25] = tested on: Human immunodeficiency virus 1; experiment: Antiviral activity against Human immunodeficiency virus 1 group M subtype AE assessed as days to viral replication breakthrough at 200 nM by cell based assay; assay type: functional
[26] = tested on: Human immunodeficiency virus 1; experiment: Antiviral activity against Human immunodeficiency virus 1 subtype G isolate JV1083 infected in human PBMC cells by cell based assay; details: Human immunodeficiency virus 1, subtype G isolate JV1083, PBMC
[27] = tested on: Human immunodeficiency virus 1; experiment: Antiviral activity against Human immunodeficiency virus 1 group M subtype C assessed as days to viral replication breakthrough at 40 nM by cell based assay; assay type: functional
[28] = tested on: Human immunodeficiency virus 1; experiment: Antiviral activity against Human immunodeficiency virus 1 group M subtype AG assessed as days to viral replication breakthrough at 40 nM by cell based assay; assay type: functional
[29] = tested on: Human immunodeficiency virus 1; experiment: Antiviral activity against Human immunodeficiency virus 1 group M subtype A1 assessed as days to viral replication breakthrough at 10 nM by cell based assay; assay type: functional
[30] = tested on: Human immunodeficiency virus 1; experiment: Antiviral activity against Human immunodeficiency virus 1 group M subtype D assessed as days to viral replication breakthrough at 40 nM by cell based assay; assay type: functional
[31] = tested on: Human immunodeficiency virus 1; experiment: Antiviral activity against Human immunodeficiency virus 1 group M subtype C assessed as days to viral replication breakthrough at 10 nM by cell based assay; assay type: functional
[32] = tested on: Human immunodeficiency virus 1; experiment: Antiviral activity against Human immunodeficiency virus 1 subtype D isolate 92UG035 infected in human PBMC cells by cell based assay; details: Human immunodeficiency virus 1, subtype D 92UG035, PBMC
[33] = tested on: Human immunodeficiency virus 1; experiment: Antiviral activity against Human immunodeficiency virus 1 subtype B isolate WEJO infected in human PBMC cells by cell based assay

Cc1cc(/C=C/C#N)cc(C)c1Nc1ccnc(Nc2ccc(C#N)cc2)n1 [RILPIVIRINE]
Activity [1]: 7 days
Activity [2]: > 31 days
EC50 [3]: 440 pM
Activity [4]: > 31 days
Activity [5]: 20 days
EC50 [6]: 190 pM
Activity [7]: > 31 days
EC50 [8]: 530 pM
EC50 [9]: 160 pM
Activity [10]: > 31 days
EC50 [11]: 110 pM
Activity [12]: > 31 days
EC50 [13]: 140 pM
EC50 [14]: 300 pM
Activity [15]: > 31 days
Activity [16]: > 31 days
EC50 [17]: 1010 pM
Activity [18]: > 31 days
EC50 [19]: 380 pM
Activity [20]: > 31 days
Activity [21]: 10 days
EC50 [22]: 8450 pM
EC50 [23]: 210 pM
EC50 [24]: 70 pM
Activity [25]: > 31 days
EC50 [26]: 260 pM
Activity [27]: > 31 days
Activity [28]: > 31 days
Activity [29]: 10 days
Activity [30]: > 31 days
Activity [31]: > 31 days
EC50 [32]: 70 pM
EC50 [33]: 80 pM
